Test results as given in ChEMBL document CHEMBL1124959, “Synthesis of peptidyl fluoromethyl ketones and peptidyl alpha-keto esters as inhibitors of porcine pancreatic elastase, human neutrophil elastase, and rat and human neutrophil cathepsin G” (J Med Chem, 1990).
Peptide text beside a SMILES is read from it. * marks the point of attachment. Dansyl = CN(C)c1cccc2c(S(=O)(=O)*)cccc12; MeOSuc = COC(=O)CCC(=O)*; Cbz = O=C(OCc1ccccc1)*; Boc = CC(C)(C)OC(=O)*; CF3 = FC(F)(F)*

Key:
Pancreatic elastase [1] = molecular target: T1, Pancreatic elastase (Sus scrofa, UniProt P08419+P00772); experiment: Binding affinity for porcine Elastase; assay type: protein assay
In short: (§1)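 Porcine pancreatic elastase was followed spectrophotometrically at 410 nm, 37 °C, with Suc-Ala-Pro-Ala-p-nitroanilide in pH 8.0 buffer (0.1 M NaCl, 0.01 M HEPES, 0.01 M Tris, 0.1% PEG 6000). Paired runs were done: enzyme added last, or enzyme preincubated with inhibitor before substrate. Only data up to 10% substrate consumption were used. K_i* came from steady-state rates fitted to competitive inhibition.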

Neutrophil elastase [2] = molecular target: T2, Neutrophil elastase (Homo sapiens, UniProt P08246); experiment: Binding affinity against human leukocyte Elastase
T2 sequence (P08246 whole entry): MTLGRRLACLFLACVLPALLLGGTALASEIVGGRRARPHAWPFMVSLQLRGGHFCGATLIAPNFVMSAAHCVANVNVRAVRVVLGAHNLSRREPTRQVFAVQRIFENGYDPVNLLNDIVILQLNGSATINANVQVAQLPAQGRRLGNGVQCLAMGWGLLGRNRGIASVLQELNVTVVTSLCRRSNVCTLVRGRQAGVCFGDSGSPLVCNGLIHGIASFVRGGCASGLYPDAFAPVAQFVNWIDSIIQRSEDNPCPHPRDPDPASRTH

Cathepsin G = molecular target: T3, Cathepsin G (Homo sapiens, UniProt P08311); experiment: Binding affinity against human Cathepsin G
T3 sequence (P08311 whole entry): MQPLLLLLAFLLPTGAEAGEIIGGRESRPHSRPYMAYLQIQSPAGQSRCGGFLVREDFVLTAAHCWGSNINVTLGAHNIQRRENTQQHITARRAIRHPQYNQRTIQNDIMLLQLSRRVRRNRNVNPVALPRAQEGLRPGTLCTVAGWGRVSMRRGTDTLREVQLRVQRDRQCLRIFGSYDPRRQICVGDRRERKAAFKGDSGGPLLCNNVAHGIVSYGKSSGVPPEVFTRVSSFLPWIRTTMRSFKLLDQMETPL
In short: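 Cathepsin G came from neutrophil granule extracts of sputum or, for rat, peritoneal lavage, extracted in 1 M NaCl/0.1% Brij 35 acetate buffer, pH 5.5. K_i = [I]/(v0/v1 − 1), using equilibrium velocity when binding was slow.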

Chymotrypsinogen B = Chymotrypsinogen B (Homo sapiens, UniProt P17538); experiment: Binding affinity against alpha-chymotrypsin
Sequence of Chymotrypsinogen B (P17538 34-164 limits assumed, other chains not shown): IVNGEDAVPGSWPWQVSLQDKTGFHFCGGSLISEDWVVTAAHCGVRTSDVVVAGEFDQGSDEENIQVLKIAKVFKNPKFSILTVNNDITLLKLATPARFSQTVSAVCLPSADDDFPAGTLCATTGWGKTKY
Sequence of Chymotrypsinogen B (P17538 167-263 limits assumed, other chains not shown): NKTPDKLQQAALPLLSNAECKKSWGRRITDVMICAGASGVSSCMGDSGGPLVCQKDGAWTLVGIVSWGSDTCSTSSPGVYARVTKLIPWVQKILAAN

Pancreatic elastase [3] = molecular target: T1, Pancreatic elastase; experiment: Binding affinity against porcine pancreatic Elastase; assay type: protein assay; in short: as §1
Neutrophil elastase [4] = molecular target: T2, Neutrophil elastase; experiment: Binding affinity against human Neutrophil Elastase
In short: (§2)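 Human neutrophil elastase purified from purulent sputum. Activity was read at 410 nm (p-nitroaniline) at 37 °C with MeO-Suc-Ala-Ala-Pro-Val-p-nitroanilide in 0.1 M NaCl, 0.01 M HEPES, 0.01 M Tris, 0.1% PEG 6000, pH 8.0, 1.25% DMSO. Paired assays were run, one adding enzyme last and one preincubating enzyme with inhibitor. Data were limited to ≤10% substrate use. Steady-state K_i* came from the competitive inhibition equation.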

Neutrophil elastase [5] = molecular target: T2, Neutrophil elastase; experiment: Binding affinity against human Elastase for less active diasteriomer; in short: as §2
Neutrophil elastase [6] = molecular target: T2, Neutrophil elastase; experiment: Binding affinity against human Elastase for more active diasteriomer

SMILES	Ki (Pancreatic elastase [1])	other results
CC(C)[C@H](NC(=O)[C@H](CCCCNC(=O)OCc1ccccc1)NC(=O)OCc1ccccc1)C(=O)N1CCC[C@H]1C(=O)N[C@H](C(=O)C(F)(F)F)C(C)C (Cbz-K(Cbz)VPV-CF3)		Ki (Neutrophil elastase [2]): < 0.1 nM
CC(=O)N1CCC[C@H]1C(=O)N[C@@H](C)C(=O)N1CCC[C@H]1C(=O)N[C@@H](C)C(=O)C(F)(F)F (Ac-PAPA-CF3)	240 nM	
COC(=O)CCC(=O)N[C@H](C(=O)N1CCC[C@H]1C(=O)N[C@@H](Cc1ccccc1)C(=O)C(=O)OC)C(C)C		Ki (Cathepsin G): 1100 nM
CC(C)[C@H](NC(=O)[C@@H]1CCCN1C(=O)[C@H](Cc1ccccc1)NC(=O)OC(C)(C)C)C(=O)C(F)(F)F (Boc-Phe-Pro-Val-CF3)	1800 nM	
COC(=O)CCC(=O)N[C@@H](C)C(=O)N[C@@H](C)C(=O)N1CCC[C@H]1C(=O)N[C@@H](Cc1ccccc1)C(=O)C(F)(F)F (MeOSuc-AAPF-CF3)		Ki (Chymotrypsinogen B): 17 nM
COC(=O)CCC(=O)N[C@@H](C)C(=O)N[C@@H](C)C(=O)N1CCC[C@H]1C(=O)N[C@@H](Cc1ccccc1)C(=O)C(=O)OC		Ki (Chymotrypsinogen B): 79 nM
COC(=O)CCC(=O)N[C@H](C(=O)N1CCC[C@H]1C(=O)N[C@@H](Cc1ccccc1)C(=O)C(F)(F)F)C(C)C (MeOSuc-Val-Pro-Phe-CF3)		Ki (Cathepsin G): 3000 nM
CCOC(=O)C(=O)[C@H](C)NC(=O)[C@H](C)NC(=O)[C@H](C)NC(=O)[C@H](C)NC(=O)OCc1ccccc1	140 nM	
COC(=O)C(=O)[C@H](C)NC(=O)[C@@H]1CCCN1C(=O)[C@H](C)NC(=O)[C@@H]1CCCN1C(C)=O	29 nM	
CC(=O)N1CCC[C@H]1C(=O)N[C@@H](C)C(=O)N1CCC[C@H]1C(=O)N[C@@H](C)C=O (Ac-PAPA-aldehyde)		Ki (Pancreatic elastase [3]): 800 nM
CC(=O)N1CCC[C@H]1C(=O)N[C@@H](C)C(=O)N1CCC[C@H]1C(=O)N[C@@H](C)C(=O)C(=O)O		Ki (Pancreatic elastase [3]): 690 nM; Ki (Neutrophil elastase [4]): 66000 nM
CC(=O)N[C@@H](C)C(=O)N[C@@H](C)C(=O)N1CCC[C@H]1C(=O)N[C@@H](C)C(=O)C(F)(F)F (Ac-AAPA-CF3)	150 nM	Ki (Cathepsin G): > 800000 nM
CC(C)[C@H](NC(=O)[C@@H]1CCCN1C(=O)[C@H](C)NC(=O)[C@H](C)NS(=O)(=O)c1cccc2c(N(C)C)cccc12)C(=O)C(F)(F)F (Dansyl-AAPV-CF3)	88 nM	Ki (Cathepsin G): > 600000 nM; Ki (Neutrophil elastase [5]): 110 nM; Ki (Neutrophil elastase [6]): 6.3 nM
CC(C)[C@H](NC(=O)[C@@H]1CCCN1C(=O)[C@H](C)NC(=O)[C@H](C)NC(=O)OC(C)(C)C)C(=O)C(F)(F)F (Boc-AAPV-CF3)	32 nM	

Continued, in another order:

Ki (Pancreatic elastase [1])	SMILES	other results
28000 nM	COC(=O)CCC(=O)N[C@H](Cc1ccccc1)C(=O)N1CCC[C@H]1C(=O)N[C@H](C(=O)C(F)(F)F)C(C)C	
15 nM	COC(=O)CCC(=O)NCCCC[C@H](NS(=O)(=O)C12CC3CC(CC(C3)C1)C2)C(=O)N1CCC[C@H]1C(=O)N[C@H](C(=O)C(F)(F)F)C(C)C	
33 nM	COC(=O)CCC(=O)N[C@@H](C)C(=O)N[C@@H](C)C(=O)N1CCC[C@H]1C(=O)N[C@H](C(=O)C(F)(F)F)C(C)C (MeOSuc-AAPV-CF3)	
9900 nM	CCOC(=O)C(F)(F)C(=O)[C@@H](NC(=O)[C@@H]1CCCN1C(=O)[C@H](C)NC(=O)[C@H](C)NC(=O)CCC(=O)OC)C(C)C	
680 nM	COC(=O)CCC(=O)N[C@@H](C)C(=O)N[C@@H](C)C(=O)N1CCC[C@H]1C(=O)N[C@H](C(=O)C(=O)OC)C(C)C	
